From PMC3921099 (Neurochemical research, 2013)
Blank lines part the entries; values can stand above or below the molecule they belong to.

Tests used:
α1β3δ receptors = α1β3δ receptors (Rattus norvegicus, UniProt P62813+P63079); test: Two electrode voltage clamp in Xenopus oocytes, modulation of GABA current; format: cell-based; details: for stimulation of GABA EC3: 10 μM concentration
In short: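 α1β3δ receptors from rat cRNAs injected at 3:1:5 into Xenopus oocytes, expressed ≥24 h. Two-electrode clamp at −60 mV, room temperature. GABA concentration–response curves (including 1 μM and 1 mM GABA) recorded with and without 10 μM test compound, currents normalised to maximum evoked current. Hill fits. Curves with and without modulator compared by paired Student's t test, P<0.05, n = 4.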

αβδ receptors = test: Two electrode voltage clamp, DS2 test for incorporation of the delta subunit; format: cell-based, rat; details: 10 μM DS2 (experiments not shown)
In short: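 Expression of δ checked in every oocyte injected with α, β and δ cRNAs: GABA-induced current tested with addition of 10 μM DS2, under two-electrode voltage clamp at −60 mV, room temperature, in Xenopus Ringer.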

α1β3 receptors [1] = molecular target: T1, α1β3 receptors (Rattus norvegicus, UniProt P62813+P63079); test: Two electrode voltage clamp in Xenopus oocytes, modulation of GABA EC3 current; format: cell-based
In short: (§1)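 Rat α and β3 cRNAs (capped, polyadenylated) injected at 1:1 into Xenopus oocytes, 2.5–4 ng per oocyte, at least 24 h at 18 °C, then defolliculated. Two-electrode voltage clamp at −60 mV, room temperature, in Xenopus Ringer (pH 7.4). GABA titrated to 3–7 % of each oocyte's maximum (EC3). Test compound (0.1 % DMSO final) pre-applied 30 s, then co-applied with GABA until peak. Washout up to 15 min between applications. Responses are % of the GABA control. Mean ± SEM from ≥3 oocytes, ≥2 batches.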

α1β2δ receptors = α1β2δ receptors (Rattus norvegicus, UniProt P62813+P63138); test: Two electrode voltage clamp in Xenopus oocytes, modulation of GABA EC3 current; format: cell-based
In short: (§2)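 Oocytes injected with rat α, β and δ cRNAs (3:1:5, 2.5–4 ng total) and held ≥24 h at 18 °C before collagenase defolliculation. Voltage clamped at −60 mV, room temperature, perfused 6 ml/min with Ringer (pH 7.4). GABA EC3 (3–7 % of individual maximum) co-applied with test compound after 30 s pre-application, 0.1 % DMSO final. Concentration–response fit with Hill equation, bottom fixed at 100 %. Mean ± SEM, ≥3 oocytes, ≥2 batches.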

α1β3γ2 receptors [2] = molecular target: T2, α1β3γ2 receptors (Rattus norvegicus, UniProt P62813+P63079); test: Two electrode voltage clamp in Xenopus oocytes, modulation of GABA EC3 current; format: cell-based; details: GABA alone
α1β3Q64Cδ receptors = α1β3Q64Cδ receptors (Rattus norvegicus, UniProt P62813+P63079, Q89C); test: Two electrode voltage clamp, steric hindrance; format: cell-based; details: 10 μM
In short: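 α1, β3Q64C and δ cRNAs injected at 3:1:5. Defolliculated oocytes were exposed 3 min to freshly prepared 2 mM MTSEA-biotin in Ringer with GABA EC3, rinsed 5 min and used the same day. Untreated oocytes served as comparison. GABA EC3 response to 10 μM test compound measured by two-electrode clamp at −60 mV. Treated and untreated groups compared by unpaired Student's t test, P<0.05.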

[3] = molecular target: benzodiazepine binding site of α1β3γ2 receptors; details: read-out: IC50 of [3H]Ro15-1788 binding; cited from earlier work
α6β3δ receptors = α6β3δ receptors (Rattus norvegicus, UniProt P30191+P63079); test: Two electrode voltage clamp in Xenopus oocytes, modulation of GABA EC3 current; format: cell-based; details: 10 μM concentration
In short: as §2

α4β3δ receptors = α4β3δ receptors (Rattus norvegicus, UniProt P28471+P63079); test: as above; format: cell-based
In short: as §2

α1S204Cβ3δ receptors [4] = molecular target: α1S204Cβ3δ receptors (Rattus norvegicus, UniProt P62813+P63079, S231C); test: Two electrode voltage clamp, steric hindrance; format: cell-based; details: 10 μM, without MTSEA-biotin
α1S204Cβ3δ receptors [5] = test: Two electrode voltage clamp, steric hindrance; format: cell-based, rat; details: 10 μM, MTSEA-biotin treated
α1S204Cβ3Q64C receptors = α1S204Cβ3Q64C receptors (Rattus norvegicus, UniProt P62813+P63079, Q89C/S231C); test: Two electrode voltage clamp, steric hindrance; format: cell-based
In short: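 Oocytes expressing rat α1S204C with β3Q64C (1:1 cRNA) were defolliculated, then immersed 3 min in freshly made 2 mM MTSEA-biotin in Ringer containing GABA EC3, washed 5 min and recorded the same day. Two-electrode clamp at −60 mV with GABA EC3 plus test compound, compared with untreated oocytes. Mean ± SEM, n = 3–4.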

α1β1δ receptors = α1β1δ receptors (Rattus norvegicus, UniProt P15431+P62813); test: Two electrode voltage clamp in Xenopus oocytes, modulation of GABA EC3 current; format: cell-based
In short: as §2

α2β3 receptors = α2β3 receptors (Rattus norvegicus, UniProt P23576+P63079); test: Two electrode voltage clamp in Xenopus oocytes, modulation of GABA EC3 current; format: cell-based; details: 10 μM concentration
In short: as §1

α3β3 receptors = α3β3 receptors (Rattus norvegicus, UniProt P20236+P63079); test: as above; format: cell-based; details: 10 μM concentration
In short: as §1

α5β3 receptors = α5β3 receptors (Rattus norvegicus, UniProt P19969+P63079); test: as above; format: cell-based; details: 10 μM
In short: as §1

α6β3γ2 receptors [6] = molecular target: T3, α6β3γ2 receptors (Rattus norvegicus, UniProt P30191+P63079); test: Two electrode voltage clamp in Xenopus oocytes, modulation of GABA EC3 current; format: cell-based; details: 10 μM concentration
In short: (§3)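 Rat αxβ3γ2 cRNAs injected into Xenopus oocytes at a 1:1:5 ratio, 2.5–4 ng total, incubated at least 36 h at 18 °C before defolliculation. Two-electrode clamp at −60 mV, room temperature, Ringer pH 7.4. GABA at EC3 (3–7 % of the cell's maximum current). Test compound (0.1 % DMSO) pre-applied 30 s, then co-applied with GABA to peak. Effects are % of GABA EC3 current. Mean ± SEM, ≥3 oocytes from ≥2 batches.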

α1β3 receptors [7] = molecular target: T1, α1β3 receptors; details: 10 μM concentration; cited from earlier work
α4β3γ2 receptors [8] = molecular target: T4, α4β3γ2 receptors (Rattus norvegicus, UniProt P28471+P63079); test: Two electrode voltage clamp in Xenopus oocytes, modulation of GABA EC3 current; format: cell-based; details: 10 μM concentration
In short: as §3

α4β3γ2 receptors [9] = molecular target: T4, α4β3γ2 receptors; details: cited from earlier work
α1β3γ2 receptors [10] = molecular target: T2, α1β3γ2 receptors; details: 10 μM concentration; cited from earlier work
α6β3γ2 receptors [11] = molecular target: T3, α6β3γ2 receptors; details: 10 μM concentration; cited from earlier work
[12] = α1β3δ receptors, LAU 157 up to 30 μM (experiments not shown)

T1 sequence (P62813 28-455): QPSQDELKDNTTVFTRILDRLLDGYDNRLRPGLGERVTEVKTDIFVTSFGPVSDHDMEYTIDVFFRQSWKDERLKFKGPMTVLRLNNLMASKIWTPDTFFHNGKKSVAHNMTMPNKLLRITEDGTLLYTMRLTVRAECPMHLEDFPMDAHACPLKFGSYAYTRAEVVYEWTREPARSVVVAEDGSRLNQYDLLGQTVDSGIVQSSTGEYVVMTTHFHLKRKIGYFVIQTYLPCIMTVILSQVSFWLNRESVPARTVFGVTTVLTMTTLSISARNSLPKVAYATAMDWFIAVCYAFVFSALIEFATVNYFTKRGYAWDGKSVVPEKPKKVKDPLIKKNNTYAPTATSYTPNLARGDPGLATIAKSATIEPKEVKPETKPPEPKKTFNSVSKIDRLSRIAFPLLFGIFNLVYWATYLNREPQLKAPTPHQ
T1 sequence (P63079 26-473): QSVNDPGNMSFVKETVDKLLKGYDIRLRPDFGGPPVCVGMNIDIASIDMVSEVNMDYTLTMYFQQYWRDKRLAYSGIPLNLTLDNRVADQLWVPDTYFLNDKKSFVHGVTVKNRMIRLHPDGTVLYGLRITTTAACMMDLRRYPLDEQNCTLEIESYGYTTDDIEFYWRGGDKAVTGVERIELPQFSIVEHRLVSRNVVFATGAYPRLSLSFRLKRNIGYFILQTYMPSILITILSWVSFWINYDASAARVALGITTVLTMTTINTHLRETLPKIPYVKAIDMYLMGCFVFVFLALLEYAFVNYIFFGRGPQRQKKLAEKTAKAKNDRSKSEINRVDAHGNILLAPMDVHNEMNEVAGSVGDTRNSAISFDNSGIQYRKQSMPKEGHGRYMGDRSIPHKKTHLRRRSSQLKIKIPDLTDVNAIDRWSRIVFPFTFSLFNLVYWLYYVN
Chain of α1β2δ receptors (P62813 28-455): as the sequence (P62813 28-455) above
Chain of α1β2δ receptors (P63138 25-474 limits assumed): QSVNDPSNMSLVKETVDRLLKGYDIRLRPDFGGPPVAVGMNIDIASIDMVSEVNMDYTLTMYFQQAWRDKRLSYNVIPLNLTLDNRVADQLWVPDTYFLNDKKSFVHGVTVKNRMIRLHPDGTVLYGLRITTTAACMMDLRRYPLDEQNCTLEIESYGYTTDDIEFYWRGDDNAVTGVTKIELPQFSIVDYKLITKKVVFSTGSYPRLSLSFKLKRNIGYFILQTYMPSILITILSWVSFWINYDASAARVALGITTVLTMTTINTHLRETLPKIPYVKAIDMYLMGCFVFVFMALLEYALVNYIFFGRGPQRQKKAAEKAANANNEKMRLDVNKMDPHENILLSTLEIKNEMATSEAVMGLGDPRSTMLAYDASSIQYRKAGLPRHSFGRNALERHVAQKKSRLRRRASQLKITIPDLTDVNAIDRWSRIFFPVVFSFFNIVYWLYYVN
Chain of α1β2δ receptors (P18506 17-449 partner limits assumed): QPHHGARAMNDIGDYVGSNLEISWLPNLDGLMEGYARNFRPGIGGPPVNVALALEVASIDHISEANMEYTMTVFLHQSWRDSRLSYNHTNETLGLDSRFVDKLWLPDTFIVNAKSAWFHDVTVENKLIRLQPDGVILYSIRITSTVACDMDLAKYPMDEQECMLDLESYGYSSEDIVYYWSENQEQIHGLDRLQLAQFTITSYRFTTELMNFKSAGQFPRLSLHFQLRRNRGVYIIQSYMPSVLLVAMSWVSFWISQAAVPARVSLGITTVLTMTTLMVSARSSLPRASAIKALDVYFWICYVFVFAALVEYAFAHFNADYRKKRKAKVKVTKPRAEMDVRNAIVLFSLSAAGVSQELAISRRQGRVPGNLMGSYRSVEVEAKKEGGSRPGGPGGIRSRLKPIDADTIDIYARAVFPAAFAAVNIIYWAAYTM
Chain of α1β3δ receptors (P62813 28-455): as the sequence (P62813 28-455) above
Chain of α1β3δ receptors (P63079 26-473): as the sequence (P63079 26-473) above
Chain of α1β3δ receptors (P18506 17-449 partner limits assumed): as the sequence (P18506 17-449 partner limits assumed) above
T4 sequence (P28471 36-552): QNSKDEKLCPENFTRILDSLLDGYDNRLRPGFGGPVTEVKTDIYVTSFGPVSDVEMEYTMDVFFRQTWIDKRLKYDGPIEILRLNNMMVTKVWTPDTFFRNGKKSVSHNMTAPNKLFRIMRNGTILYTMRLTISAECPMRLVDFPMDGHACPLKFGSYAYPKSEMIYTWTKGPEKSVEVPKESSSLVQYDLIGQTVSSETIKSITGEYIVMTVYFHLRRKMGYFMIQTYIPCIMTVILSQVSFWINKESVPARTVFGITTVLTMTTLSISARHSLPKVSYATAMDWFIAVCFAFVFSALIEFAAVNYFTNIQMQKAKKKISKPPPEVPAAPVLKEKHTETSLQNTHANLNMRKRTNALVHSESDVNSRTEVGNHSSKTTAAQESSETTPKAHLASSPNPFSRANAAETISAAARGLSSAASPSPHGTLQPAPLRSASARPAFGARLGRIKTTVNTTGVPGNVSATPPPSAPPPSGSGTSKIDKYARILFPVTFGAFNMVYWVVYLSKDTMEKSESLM
T4 sequence (P63079 26-473): as the sequence (P63079 26-473) above
T4 sequence (P18508 39-466 partner): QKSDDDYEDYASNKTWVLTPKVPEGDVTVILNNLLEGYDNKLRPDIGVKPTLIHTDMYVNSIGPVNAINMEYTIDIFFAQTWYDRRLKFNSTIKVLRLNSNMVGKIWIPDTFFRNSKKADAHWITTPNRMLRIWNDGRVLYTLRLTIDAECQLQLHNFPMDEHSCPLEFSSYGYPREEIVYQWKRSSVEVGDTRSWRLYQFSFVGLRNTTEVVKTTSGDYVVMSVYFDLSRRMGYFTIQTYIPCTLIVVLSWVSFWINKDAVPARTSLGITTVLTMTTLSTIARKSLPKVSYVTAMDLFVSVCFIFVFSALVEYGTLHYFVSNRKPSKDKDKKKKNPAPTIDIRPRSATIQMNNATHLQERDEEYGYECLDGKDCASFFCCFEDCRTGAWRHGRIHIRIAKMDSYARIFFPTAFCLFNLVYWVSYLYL

SMILES: O=c1c2c[nH]c3ccc(Cl)cc3c-2nn1-c1ccc([N+](=O)[O-])cc1 [LAU 157, 8-chloro-2-(4-nitrophenyl)-2H-pyrazolo[4,3-c]quinolin-3(5H)-one]
modulation of GABA EC3 (α1β3 receptors [1]): did not significantly modulate | inhibition of the effect of 1 μM LAU 177 (α1β3 receptors [1]; increasing concentrations of LAU 157): complete inhibition | modulation of GABA EC3 (α1β3δ receptors; α1β3δ receptors): did not significantly modulate | inhibition of the effects of 1 μM DS2 (α1β3δ receptors; [12]): did not inhibit | inhibition of the effects of 3 μM tracazolate (α1β3δ receptors; [12]): did not inhibit | inhibition of the effect of 1 μM LAU 177 (α1β3δ receptors; α1β3δ receptors, increasing concentrations of LAU 157): complete inhibition | modulation of GABA EC3 (α1β2δ receptors; α1β2δ receptors): did not significantly modulate | inhibition of the effect of 1 μM LAU 177 (α1β2δ receptors; α1β2δ receptors, increasing concentrations of LAU 157): complete inhibition

SMILES: CCCCNc1c(C(=O)OCC)c(C)nc2c1cnn2CC [tracazolate, 4-(butylamino)-1-ethyl-6-methyl-1H-pyrazolo[3,4-b]pyridine-5-carboxylate, reference compound]
stimulation to % of GABA EC3 (α1β3δ receptors; α1β3δ receptors, 3 μM tracazolate (experiments not shown)): 900 % of GABA EC3

SMILES: NCCCC(=O)O [GABA, gamma-aminobutyric acid, reference compound]
GABA-induced current (maximal) (α1β3 receptors [1]; GABA alone): 8 μA | maximal GABA-induced effect (current) (α1β3δ receptors; α1β3δ receptors, GABA alone): about 1 μA | GABA-induced current (maximal) (α1β3γ2 receptors [2]): 16 μA

SMILES: COc1ccc2[nH]cc3c(=O)n(-c4ccc(C#N)cc4)nc-3c2c1 [LAU 177, 4-(8-methoxy-3-oxo-3,5-dihydro-2H-pyrazolo[4,3-c]quinolin-2-yl)benzonitrile]
enhancement of GABA-induced currents, up to % of GABA EC3 (α1β3 receptors [1]; concentration dependent, maximum): 1152 ± 145 % of GABA EC3 | stimulation of GABA EC3 after incubation with MTSEA biotin (α1β3Q64Cδ receptors; MTSEA-biotin treated): 1754 ± 568% | stimulation of GABA EC3 (α1β3Q64Cδ receptors; without MTSEA-biotin): 6941 ± 1268% | IC50 [3]: 0.75 ± 0.81 nM | EC50 (α1β3δ receptors): 1000 nM | enhancement of the conductance induced by maximal GABA concentrations (α1β3δ receptors; α1β3δ receptors, 10 μM LAU 177): about 12 times | change of GABA EC50 by the modulator (α1β3δ receptors; α1β3δ receptors, 10 μM LAU 177, paired Student's t test p>0.05): no significant change | stimulation of GABA EC3 (α1β3δ receptors; α1β3δ receptors): 3285 ± 257% | GABA-induced current in the presence of LAU 177 (α1β3δ receptors; α1β3δ receptors, 1 mM GABA, 10 μM LAU 177): 13 μA | stimulation of GABA EC3 (α6β3δ receptors): 1639 ± 244% | stimulation of GABA EC3 (α4β3δ receptors; α4β3δ receptors (printed δ4β3δ), 10 μM concentration): 1365 ± 117% | EC50 (α1β2δ receptors): > 10700 nM | stimulation of GABA EC3 (α1β2δ receptors; α1β2δ receptors, 10 μM concentration): 2843 ± 396% | stimulation of GABA EC3 (α1S204Cβ3δ receptors [4]): 5278 ± 1008% | stimulation of GABA EC3 after incubation with MTSEA biotin (α1S204Cβ3δ receptors [5]): 1884 ± 311% | current enhancement in the presence of MTSEA-biotin (α1S204Cβ3Q64C receptors; MTSEA-biotin treated): drastically reduced | enhancement of GABA-induced currents compared with α1β3 receptors (α1S204Cβ3Q64C receptors; without MTSEA-biotin): to a similar extent with a comparable potency | efficacy compared to α1β2,3δ receptors (α1β1δ receptors): drastically reduced | stimulation of GABA EC3 (α2β3 receptors): 981 ± 20 % of GABA EC3 | stimulation of GABA EC3 (α3β3 receptors): 913 ± 178 % of GABA EC3 | enhancement of the GABA-induced current (α5β3 receptors): about 528 ± 103 % GABA | stimulation of GABA EC3 (α6β3γ2 receptors [6]): 1622 ± 87% | stimulation to % of GABA EC3 (α1β3 receptors [7]): 1063 ± 128 % of GABA EC3 | stimulation of GABA EC3 (α4β3γ2 receptors [8]): 981 ± 52%

More lines, main results first:

stimulation to % of GABA EC3 (α1β3δ receptors; α1β3δ receptors, 1 μM DS2 (experiments not shown)): 400 % of GABA EC3 | enhancement of GABA-induced currents (αβδ receptors): dramatically enhanced
SMILES: O=C(Nc1c(-c2cccs2)nc2ccccn12)c1ccc(Cl)cc1 [DS2, 4-Chloro-N-[2-(2-thienyl)imidazo[1,-2-a]pyridin-3-yl]benzamide, reference compound]

stimulation of GABA EC3 (α1β3δ receptors; α1β3δ receptors): 1186 ± 89% | stimulation of GABA EC3 (α6β3δ receptors): 1152 ± 106% | modulation of GABA-induced currents (α4β3δ receptors; α4β3δ receptors, concentration not given): 425 ± 26%
SMILES: COc1ccc(-n2nc3c4cc(Cl)ccc4[nH]cc-3c2=O)cc1 [PZ-II-028, 8-chloro-2-(4-methoxyphenyl)-2H-pyrazolo[4,3-c]quinolin-3(5H)-one, reference compound]
modulation of GABA-induced currents (α4β3γ2 receptors [9]): 226 ± 14% | stimulation of GABA-induced currents (α1β3γ2 receptors [10]): 939 ± 64 | stimulation of GABA-induced current (α6β3γ2 receptors [11]): 1871 ± 28%
